From ChEMBL document CHEMBL4028873, “The Discovery of a Dual TTK Protein Kinase/CDC2-Like Kinase (CLK2) Inhibitor for the Treatment of Triple Negative Breast Cancer Initiated from a Phenotypic Screen” (J Med Chem, 2017)
Calls of active or inactive are those of the source. The calls are words filed in the database; no cut-off is given here.

Legend:
[1] = Metabolic stability in rat liver S9 fraction assessed as percent of compound remaining after 60 mins; assay type: ADME, tissue-based; settings: read-out: Stability
[2] = molecular target: Dual specificity tyrosine-phosphorylation-regulated kinase 1A (Homo sapiens, UniProt Q13627); assay: Inhibition of human full length GST-tagged DYRK1A expressed in baculovirus by Z'-LYTE assay
[3] = molecular target: T1, Dual specificity tyrosine-phosphorylation-regulated kinase 1B (Homo sapiens, UniProt Q9Y463); assay: Inhibition of full length human recombinant GST-tagged DYRK1B expressed in baculovirus by Z'-LYTE assay
Target sequence in this assay (Q9Y463 whole entry): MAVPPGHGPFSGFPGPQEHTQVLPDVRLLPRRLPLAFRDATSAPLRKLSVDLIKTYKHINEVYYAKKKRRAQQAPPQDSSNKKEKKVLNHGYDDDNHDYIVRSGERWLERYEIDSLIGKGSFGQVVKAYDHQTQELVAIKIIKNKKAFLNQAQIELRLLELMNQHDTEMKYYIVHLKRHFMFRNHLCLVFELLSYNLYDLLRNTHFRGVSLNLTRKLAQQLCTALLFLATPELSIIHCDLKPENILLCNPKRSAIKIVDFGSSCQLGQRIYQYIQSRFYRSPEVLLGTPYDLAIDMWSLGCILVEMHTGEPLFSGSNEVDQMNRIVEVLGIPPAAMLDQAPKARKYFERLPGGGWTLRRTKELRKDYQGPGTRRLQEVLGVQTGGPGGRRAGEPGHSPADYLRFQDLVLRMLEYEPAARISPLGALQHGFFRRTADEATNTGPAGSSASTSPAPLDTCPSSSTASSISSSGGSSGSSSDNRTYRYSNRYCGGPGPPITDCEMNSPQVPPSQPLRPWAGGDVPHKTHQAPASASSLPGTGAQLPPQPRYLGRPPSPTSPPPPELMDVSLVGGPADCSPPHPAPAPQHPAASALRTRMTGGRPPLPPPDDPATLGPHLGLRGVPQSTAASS

[4] = molecular target: c-Jun N-terminal kinase, JNK (Homo sapiens, UniProt P45983+P53779+P45984); assay: Binding affinity to JNK1/JNK2/JNK3 in human HCT116 cell lysate at 3 uM after 1 hr by LC-MS/MS analysis
Procedure, shortened: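 ActivX KiNative cellular kinase profiling. HCT-116 cells were grown in RPMI-1640 with 10% FBS and exposed to compound at 3 μM for 1 h, with DMSO-only controls. Cells were then washed with ice-cold PBS, scraped, pelleted and stored at −80 °C. Kinase binding was reported as percent occupancy relative to the untreated controls.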

MDA-MB-468 = assay: Antiproliferative activity against human MDA-MB-468 cells after 3 days by CellTiter-Glo assay; assay type: functional, cell-based
Procedure, shortened: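 Cell lines kept in vendor-recommended growth media; 3-day compound exposure, then CellTiter-Glo luminescence read. Percent inhibition per concentration normalized to DMSO control, triplicate wells.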

Mus musculus = assay: Toxicity in SCID mouse xenografted with human CAL51 cells assessed as loss in body weight at 20 mg/kg, iv administered every 3 days for 16 days relative to control; assay type: organism-based; settings: in vivo
CAL-51 = assay: Antiproliferative activity against human CAL51 cells xenografted in SCID mouse assessed as tumor growth inhibition at 20 mg/kg, iv administered every 7 days for 16 days relative to control; assay type: functional; settings: CAL-51, iv, read-out: TGI
Procedure, shortened: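 Mice bearing tumors of about 125 mm3 randomized (n = 8−10/group) and given compound intravenously at the listed doses and schedules. Tumors measured twice weekly by digital caliper on long and short axes; volume = width² × length/2.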

[5] = Clearance in SCID mouse at 5 mg/kg, iv; assay type: ADME, organism-based; settings: in vivo
[6] = molecular target: Phosphorylase b kinase gamma catalytic chain, skeletal muscle/heart isoform (Homo sapiens, UniProt Q16816); settings: 3 uM
Phosphorylase b kinase gamma catalytic chain, skeletal muscle/heart isoform, sequence (Q16816 whole entry, looked up, canonical isoform): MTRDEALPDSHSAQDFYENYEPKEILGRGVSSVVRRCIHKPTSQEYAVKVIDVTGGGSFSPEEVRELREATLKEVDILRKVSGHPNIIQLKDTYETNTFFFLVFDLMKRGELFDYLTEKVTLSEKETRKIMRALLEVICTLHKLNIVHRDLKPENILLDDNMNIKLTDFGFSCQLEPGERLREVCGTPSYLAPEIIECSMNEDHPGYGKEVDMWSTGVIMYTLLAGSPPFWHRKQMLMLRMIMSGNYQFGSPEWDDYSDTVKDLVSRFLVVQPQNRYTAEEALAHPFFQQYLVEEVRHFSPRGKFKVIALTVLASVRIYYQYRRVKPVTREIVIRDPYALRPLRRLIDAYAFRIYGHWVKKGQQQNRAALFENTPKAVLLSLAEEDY

[7] = molecular target: T1, Dual specificity tyrosine-phosphorylation-regulated kinase 1B; settings: 3 uM
Target sequence in this assay (Q9Y463 whole entry, looked up): as the sequence (Q9Y463 whole entry) above

[8] = molecular target: Dual specificity protein kinase CLK1 (Homo sapiens) (UniProt P49759); settings: 3 uM
Dual specificity protein kinase CLK1 (Homo sapiens), sequence (P49759 whole entry, looked up): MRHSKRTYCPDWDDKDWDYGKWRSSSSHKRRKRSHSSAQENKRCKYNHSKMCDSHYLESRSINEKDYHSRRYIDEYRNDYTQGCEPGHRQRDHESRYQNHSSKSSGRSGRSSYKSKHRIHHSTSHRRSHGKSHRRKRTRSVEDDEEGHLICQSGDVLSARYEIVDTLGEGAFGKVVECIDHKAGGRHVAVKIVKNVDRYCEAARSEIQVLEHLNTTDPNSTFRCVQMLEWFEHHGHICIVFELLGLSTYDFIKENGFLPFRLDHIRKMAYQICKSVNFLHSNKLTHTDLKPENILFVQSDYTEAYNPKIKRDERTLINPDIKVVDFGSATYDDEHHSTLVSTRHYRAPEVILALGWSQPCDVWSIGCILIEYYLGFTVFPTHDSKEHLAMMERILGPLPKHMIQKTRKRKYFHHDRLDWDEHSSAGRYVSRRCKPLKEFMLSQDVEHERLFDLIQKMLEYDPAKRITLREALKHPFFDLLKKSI

- remaining at 1 h [1]: 98%
- IC50 [2]: 104 nM
- IC50 [3]: 157 nM
- Activity [4]: > 75%
- clearance [5]: 8.48 mL/min/kg
- inhibition [6]: > 80%
- inhibition [7]: > 80%
- inhibition [8]: > 80%
SMILES: CNC(=O)c1ccc(Nc2nc(OC3CCCC3)c3c(-c4ccc5nc(C)oc5c4)c[nH]c3n2)c(OC)c1
- Activity (MDA-MB-468): Active
- Activity (Mus musculus): 17%
- inhibition in vivo at 20 mg/kg (CAL-51): 70%
